Where “and” joins values, the source holds several entries; their conditions need not be identical. Equal values may be shown once. Calls of active or inactive are those of the source.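 Rule for the calls: active = fitted curve reaches 40% activation at a dose no higher than the top dose validly tested; inconclusive = flat curve between 30 and 70% activation, or poor fit; inactive = the rest, including signal moving against the expected rise.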
Tested on: U2OS HRE-luciferase reporter, luminescence, HIF activation
Experiment: HIF pathway reporter activators – cell-based, luminescence, U2OS HRE-luc, dry powder, set 8, dose response (AID 493227)
Settings: not given
Method in brief: (§1)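 Material: human U2OS osteosarcoma cells stably carrying 3×HRE-luciferase reporter. Input: 6,000 cells per well. Technique: Steady-Glo luminescence. Medium: phenol red-free DMEM with 10% FBS, no hygromycin. Times: 24 h plating, 24 h compound treatment.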

Row | SMILES | AC40
1 | CCCCNC(=O)c1cc(-c2ccccc2)on1 | 3.17 µM
2 | C[C@H](Nc1nc(-c2ccccn2)nnc1-c1ccccc1)C1CCCCC1 | 1.16 µM
3 | O=C(NCCCO)c1cc(-c2ccccc2)on1 | 5.37 µM
4 | N#CC1(c2ccccc2)CCN(Cc2ccc(O)c3ncccc23)CC1 | 14.5 µM
5 | Cn1c(-c2ccccc2)cnc1Nc1nc(-c2ccccn2)nnc1-c1ccccc1 | 4.17 µM
6 | c1ccc(-c2nnc(-c3ccccn3)nc2NCC2CC2)cc1 | 2.77 µM
7 | O=C(NCCN1CCCCC1)c1cc(-c2ccccc2)on1 | > 38 µM (inactive)
8 | O=C(NCCCCO)c1cc(-c2ccccc2)on1 | 1.65 µM
9 | c1ccc(-c2nnc(-c3ccccn3)nc2Nc2nc3ccccc3s2)cc1 | 2.87 µM
10 | OCC1CCN(c2nc(-c3ccccn3)nnc2-c2ccccc2)CC1 | 12.1 µM
11 | COc1ccccc1N1CCN(Cc2ccc(O)c3ncccc23)CC1 | 11.8 µM
12 | O=C(NCCCN1CCOCC1)c1cc(-c2ccccc2)on1 | 7.62 µM
13 | c1ccc(CNc2nc(-c3ccccn3)nnc2-c2ccccc2)cc1 | 3.22 µM
14 | O=C(NCc1ccccc1)c1cc(-c2ccccc2)on1 | > 38 µM (inactive)
15 | Cc1ccc(CNc2nc(-c3ccccn3)nnc2-c2ccccc2)cc1 | 1.28 µM
16 | Oc1ccc(CN2CCC(Cc3ccccc3)CC2)c2cccnc12 | 11.1 µM
17 | COc1cccc(CNc2nc(-c3ccccn3)nnc2-c2ccccc2)c1 | 1.31 µM
18 | C[C@@H](Nc1nc(-c2ccccn2)nnc1-c1ccccc1)c1ccccc1 | 1.61 µM
19 | c1ccc(-c2cccc(CNc3nc(-c4ccccn4)nnc3-c3ccccc3)c2)cc1 | 0.06 µM
20 | CN(C)CCNC(=O)c1cc(-c2ccccc2)on1 | > 38 µM (inactive)
21 | Cc1ccc(Nc2nc(-c3ccccn3)nnc2-c2ccccc2)cn1 | 3.28 µM
22 | CC(C)(C)CCNC(=O)c1cc(-c2ccccc2)on1 | 5.03 µM

Row | SMILES | AC40
23 | c1ccc(-c2csc(Nc3nc(-c4ccccn4)nnc3-c3ccccc3)n2)cc1 | 13.9 µM
24 | Cc1cccc(CNC(=O)c2cc(-c3ccccc3)on2)c1 | > 38 µM (inactive)
25 | Oc1ccc(CN2CCc3ccccc3C2)c2cccnc12 | 2.32 µM
26 | O=C(NCC1CC1)c1cc(-c2ccccc2)on1 | 1.5 µM
27 | C[C@@H](Nc1nc(-c2ccccn2)nnc1-c1ccccc1)C1CCCCC1 | 1.88 µM
28 | Cc1cccc(CNc2nc(-c3ccccn3)nnc2-c2ccccc2)c1 | 2.09 µM
29 | c1ccc(CCNc2nc(-c3ccccn3)nnc2-c2ccccc2)cc1 | 1.35 µM
30 | c1ccc(-c2nnc(-c3ccccn3)nc2N2CCC(c3ccccc3)C2)cc1 (stereo not drawn) | 0.509 µM
31 | Oc1ccc(CN2CCC3CCCCC3C2)c2cccnc12 (stereo not drawn) | 4.8 µM
32 | Cc1ccccc1CNc1nc(-c2ccccn2)nnc1-c1ccccc1 | 2.08 µM
33 | CC(C)(C)CCNc1nc(-c2ccccn2)nnc1-c1ccccc1 | 1.41 µM and 0.785 µM
34 | Oc1ccc(CNC2Cc3ccccc3C2)c2cccnc12 | 8.12 µM
35 | CN1CCN(c2nc(-c3ccccn3)nnc2-c2ccccc2)CC1 | 3.01 µM
36 | O=C(NCCN1CCOCC1)c1cc(-c2ccccc2)on1 | 8.1 µM
37 | C=CCNc1nc(-c2ccccn2)nnc1-c1ccccc1 | 1.3 µM
38 | c1ccc(-c2nnc(-c3ccccn3)nc2Nc2cnc3ccccc3n2)cc1 | 3.83 µM
39 | c1ccc(-c2ccc(CNc3nc(-c4ccccn4)nnc3-c3ccccc3)cc2)cc1 | 0.379 µM
40 | CN(C)c1nc(-c2ccccn2)nnc1-c1ccccc1 | 6.62 µM
41 | c1ccc(-c2nnc(-c3ccccn3)nc2N2CCC(N3CCOCC3)CC2)cc1 | 2.18 µM
42 | O=C(NCCCn1ccnc1)c1cc(-c2ccccc2)on1 | 4.16 µM
43 | Cc1cccc(Nc2nc(-c3ccccn3)nnc2-c2ccccc2)n1 | 1.89 µM
44 | Oc1ccc(CNC2CCc3ccccc32)c2cccnc12 (stereo not drawn) | 13.9 µM

Row | SMILES | AC40
45 | Clc1cccc(CNc2nc(-c3ccccn3)nnc2-c2ccccc2)c1 | 0.826 µM
46 | CC1CN(Cc2ccc(O)c3ncccc23)CC(C)O1 (stereo not drawn) | 36.6 µM
47 | c1ccc(-c2cnc(Nc3nc(-c4ccccn4)nnc3-c3ccccc3)s2)cc1 | 10.7 µM
48 | c1ccc(-c2nnc(-c3ccccn3)nc2NCCN2CCOCC2)cc1 | 1.96 µM
49 | c1ccc(-c2nnc(-c3ccccn3)nc2NCCc2ccccn2)cc1 | 3.14 µM
50 | c1ccc(-c2nnc(-c3ccccn3)nc2NCC2CCOCC2)cc1 | 5.01 µM
51 | c1ccc(-c2nnc(-c3ccccn3)nc2NCc2cccnc2)cc1 | 3.73 µM
52 | Cc1cccc(NC(=O)c2cc(-c3ccccc3)on2)n1 | > 38 µM (inactive)
53 | c1ccc(-c2nnc(-c3ccccn3)nc2NCCCN2CCOCC2)cc1 | 3.61 µM
54 | c1ccc(-c2nnc(-c3ccccn3)nc2N2CCN(c3ccncc3)CC2)cc1 | 2.35 µM
55 | CC(C)(C)c1ccc(CNc2nc(-c3ccccn3)nnc2-c2ccccc2)cc1 | 0.393 µM
56 | O=C(NC1Cc2ccccc2C1)c1cc(-c2ccccc2)on1 | > 38 µM (inactive)
57 | CC(Nc1nc(-c2ccccn2)nnc1-c1ccccc1)c1ccccc1 (stereo not drawn) | 0.875 µM
58 | OCC1CCN(Cc2ccc(O)c3ncccc23)CC1 | 15.9 µM
59 | c1ccc(-c2nnc(-c3ccccn3)nc2NCC2CCCCC2)cc1 | 1.28 µM
60 | Cc1ccc(CNc2nc(-c3ccccn3)nnc2-c2ccccc2)cc1C | 0.364 µM
61 | OCCCNc1nc(-c2ccccn2)nnc1-c1ccccc1 | 7.76 µM
62 | c1ccc(-c2nnc(Nc3nc(-c4ccccn4)nnc3-c3ccccc3)s2)cc1 | 0.582 µM
63 | COc1ccc(CNc2nc(-c3ccccn3)nnc2-c2ccccc2)cc1 | 0.782 µM
64 | CC(C)(C)OC(=O)N1CCN(Cc2ccc(O)c3ncccc23)CC1 | > 38 µM (inactive)
65 | c1ccc(-c2nnc(-c3ccccn3)nc2NCc2ccccn2)cc1 | 8.01 µM

Tested on: not listed separately
Experiment: as above
Settings: U2OS HRE-luciferase reporter, luminescence, HIF activation; at 38 µM (top of the series)
Method in brief: as §1

Row | SMILES | activation
66 | O=C(Nc1cn2ccccc2n1)c1cc(-c2ccccc2)on1 | -5.39% (inactive)
67 | O=C(Nc1cnc2ccccc2c1)c1cc(-c2ccccc2)on1 | 22.1% (inactive)
68 | Cc1ccccc1CNC(=O)c1cc(-c2ccccc2)on1 | 17.1% (inactive)
69 | O=C(Nc1nc(-c2ccccc2)cs1)c1cc(-c2ccccc2)on1 | -11.1% (inactive)
70 | O=C(Nc1ncc2ccccc2n1)c1cc(-c2ccccc2)on1 | 8.54% (inactive)
71 | O=C(Nc1nc2ccccc2s1)c1cc(-c2ccccc2)on1 | 9.05% (inactive)
72 | O=C(Nc1ncc(-c2ccccc2)o1)c1cc(-c2ccccc2)on1 | -20.6% (inactive)
73 | CN1CCN(C(=O)c2cc(-c3ccccc3)on2)CC1 | -33.9% (inactive)
74 | c1ccc(-c2nnc(-c3ccccn3)nc2N2CCC(C3CCCCC3)C2)cc1 (stereo not drawn) | 2190% (inactive)
75 | Oc1ccc(CN2CCc3ccccc3C2)c2cccnc12 | 99.2% (inactive)
76 | O=C(c1cc(-c2ccccc2)on1)N1CCC(N2CCCC2)CC1 | -2.94% (inactive)
77 | O=C(c1cc(-c2ccccc2)on1)N1CCC(N2CCOCC2)CC1 | -9.31% (inactive)
78 | O=C(Nc1ccc2ccccc2n1)c1cc(-c2ccccc2)on1 | -20.3% (inactive)
79 | Cc1ccc(CNC(=O)c2cc(-c3ccccc3)on2)cc1 | -27% (inactive)
80 | Cc1ccc(NC(=O)c2cc(-c3ccccc3)on2)cn1 | -3.16% (inactive)
81 | O=C(c1cc(-c2ccccc2)on1)N1CCC(CO)CC1 | -18% (inactive)
82 | O=C(c1cc(-c2ccccc2)on1)N1CCc2cccnc21 | -1.93% (inactive)
83 | O=C(Nc1nnc(-c2ccccc2)s1)c1cc(-c2ccccc2)on1 | 6.25% (inactive)
84 | O=C(NCC1CCCCC1)c1cc(-c2ccccc2)on1 | 15.7% (inactive)
85 | O=C(NC1CCc2ccccc2C1)c1cc(-c2ccccc2)on1 (stereo not drawn) | -11.6% (inactive)
86 | Cn1c(NC(=O)c2cc(-c3ccccc3)on2)nc2ccccc21 | 5.66% (inactive)
87 | O=C(c1cc(-c2ccccc2)on1)N1CCN(c2ccncc2)CC1 | -11.8% (inactive)
88 | Cn1c(-c2ccccc2)cnc1NC(=O)c1cc(-c2ccccc2)on1 | 8.45% (inactive)
